Consider 35 molecules from ChEMBL document CHEMBL1153989, “Synthesis and antiviral activities of novel acylhydrazone derivatives targeting HIV-1 capsid protein” (Bioorg Med Chem Lett, 2009).

The subject of data set [1] is Simian immunodeficiency virus. The data set is described as follows: Antiviral activity against SIV-induced syncytium in human CEM174 cells assessed as inhibition of virus-induced cytopathogenicity after 5 days. The note with it: CEM174, 120 h. Type of data set: functional, organism-based. In short, it runs like this:
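CEM174 cells at 1 × 10⁵ cells/mL, infected with 100 TCID₅₀ SIV per well, with serial compound dilutions; 5 days at 37 °C, 5% CO₂, humidified. Syncytium (giant cell) formation scored by microscope. EC₅₀ is the concentration giving 50% protection against SIV cytopathogenicity. Indinavir at 1 × 10⁻⁶ mol/L served as positive control.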
On the technique in general: Damage to the host cells serves as the signal in cytopathic effect assays.

Data set [2] is described as follows: Cytotoxicity against uninfected human CEM174 cells after 5 days by MTT assay. Type of data set: cell-based. The following applies: read-out: TC50. In short, it runs like this: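 Uninfected CEM174 cells under the antiviral assay conditions (5 days, 37 °C, 5% CO₂, humidified) with compound dilutions. Proliferation read by MTT reduction. TC₅₀ is the concentration inhibiting proliferation by 50%.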

A short description of data set [3]: Therapeutic index, TC50 for human CEM174 cells to EC50 for SIV-induced syncytium. It counts as cell-based. The note with it: read-out: TI. In short, it runs like this:
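Index calculated as TC₅₀ (MTT, uninfected CEM174, 5 days) divided by EC₅₀ (inhibition of SIV syncytium formation in CEM174 cells infected with 100 TCID₅₀ per well, 5 days, microscopic scoring).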

In data set [4] the target is Structural capsid protein (Human immunodeficiency virus 1) (UniProt Q76129). The data set is described as follows: Binding affinity to HIV1 capsid protein assessed as decrease in assembly rate by turbidity-based ultraviolet spectrophotometry (RVb= 59.2+/-0.3 milliOD/min).
Structural capsid protein (Human immunodeficiency virus 1), sequence (Q76129 as listed by the source): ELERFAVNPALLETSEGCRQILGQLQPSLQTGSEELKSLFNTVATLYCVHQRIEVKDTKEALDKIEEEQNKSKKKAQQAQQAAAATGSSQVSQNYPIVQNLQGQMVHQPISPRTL
The target is the same in data set [5]. The data set can be described thus: Binding affinity to HIV1 capsid protein assessed as assembly rate at 10 uM by turbidity-based ultraviolet spectrophotometry.
Data set [6] has the same target. The data set can be described thus: Binding affinity to HIV1 capsid protein assessed as assembly rate at 20 uM by turbidity-based ultraviolet spectrophotometry.
Data set [7] shares this target. The data set can be described thus: Binding affinity to HIV1 capsid protein assessed as assembly rate at 40 uM by turbidity-based ultraviolet spectrophotometry.

As a reminder, the EC50 is the midpoint of the concentration-response curve.

With `Cc1ccc(S(=O)(=O)N[C@@H](Cc2ccccc2)C(=O)N/N=C/c2ccc([N+](=O)[O-])cc2)cc1`, the EC50 in data set [1] worked out at 6.64 µM. Besides, in data set [2], the CC50 at 120 h worked out at 9.8 µM. Moreover, the selectivity ratio in data set [3] stood at 1.5. In addition, the Activity (milli optical density/minute) in data set [4] was found to be 31.9.
As for `O=C(N[C@@H](CO)C(=O)N/N=C/c1ccccc1)c1ccc([N+](=O)[O-])cc1`, the EC50 in data set [1] was 2 µM. The CC50 at 120 h in data set [2] is above 100 µM. The selectivity ratio in data set [3] is above 50.
For `Cc1ccc(S(=O)(=O)N[C@@H](Cc2ccccc2)C(=O)NN=C(c2ccccc2)c2ccccc2)cc1`, the EC50 in data set [1] is 0.27 µM. The CC50 at 120 h in data set [2] is above 100 µM. For the same molecule, in data set [3], the selectivity ratio is above 365.
Take `CC(=O)Nc1ccc(S(=O)(=O)N[C@@H](CO)C(=O)N/N=C/c2ccccc2)cc1`: the EC50 in data set [1] was 1.32 µM. In addition, the CC50 at 120 h in data set [2] was above 100 µM. In data set [3], the selectivity ratio was above 75.8.
Regarding `Cc1ccc(S(=O)(=O)N[C@@H](Cc2ccccc2)C(=O)N/N=C/c2ccc3c(c2)OCO3)cc1`, the EC50 in data set [1] is 0.17 µM. In data set [2], the CC50 at 120 h is above 100 µM. For the same molecule, the selectivity ratio in data set [3] was above 588. The Activity (milli optical density/minute) in data set [4] turned out to be 7.9; in data set [5] it was 13.2; in data set [6] it was 7.4; in data set [7] it was 2.5.
On to `COc1ccc(C(=O)N[C@@H](Cc2ccccc2)C(=O)N/N=C/c2ccccc2)cc1`, for which the EC50 in data set [1] is 0.2 µM. For the same molecule, the CC50 at 120 h in data set [2] is above 100 µM. Moreover, the selectivity ratio in data set [3] is above 500. The Activity (milli optical density/minute) in data set [4] amounted to 22.6.
As to `CC(=O)Nc1ccc(S(=O)(=O)NCC(=O)N/N=C/c2ccccc2)cc1`, the EC50 in data set [1] was 15.1 µM. Further, in data set [2], the CC50 at 120 h was above 100 µM. Further, the selectivity ratio in data set [3] was above 6.6.
In the same order, the values of `O=C(N/N=C/c1ccccc1)[C@H](CO)NS(=O)(=O)c1ccc(Br)cc1` are 36 µM, 80.2 µM and 2.2.
Consider `Cc1ccc(S(=O)(=O)N[C@@H](Cc2ccccc2)C(=O)N/N=C/c2ccc(Br)cc2)cc1`, for which, in data set [1], the concentration giving a half-maximal response (EC50) is 5.49 µM. In addition, the CC50 at 120 h in data set [2] was found to be 82.5 µM. Further, the selectivity ratio in data set [3] was 15.
`Cc1ccc(S(=O)(=O)N[C@@H](Cc2ccccc2)C(=O)N/N=C/c2ccccc2)cc1`: the EC50 in data set [1] was found to be 0.4 µM. Also, the CC50 at 120 h in data set [2] came to 50 µM. The selectivity ratio in data set [3] came to 125. The Activity (milli optical density/minute) in data set [4] amounted to 18.9.
On to `COc1ccc(C(=O)NCC(=O)N/N=C/c2ccccc2)cc1`, for which the EC50 in data set [1] turned out to be 2 µM. In addition, in data set [2], the CC50 at 120 h stood at 63.8 µM. Besides, the selectivity ratio in data set [3] turned out to be 31.9. Also, in data set [4], the Activity (milli optical density/minute) stood at 43.5.
In the case of `Cc1ccc(S(=O)(=O)N[C@@H](Cc2ccccc2)C(=O)N/N=C/c2ccco2)cc1`, in data set [1], the EC50 stood at 2.46 µM. In data set [2], the CC50 at 120 h came to 99.8 µM. The selectivity ratio in data set [3] amounted to 40.6.
For the molecule `COc1ccc(C(=O)N[C@@H](CO)C(=O)N/N=C/c2ccccc2)cc1`, the EC50 in data set [1] is 0.6 µM. Also, the CC50 at 120 h in data set [2] turned out to be 45.6 µM. For the same molecule, the selectivity ratio in data set [3] was 76. In data set [4], the Activity (milli optical density/minute) is 21.7.
For the molecule `O=C(N/N=C/c1ccccc1)c1ccc([N+](=O)[O-])cc1`, in data set [1], the EC50 was 5.59 µM. Further, the CC50 at 120 h in data set [2] was 29.6 µM. In addition, in data set [3], the selectivity ratio was 5.3.
In the case of `Cc1ccc(S(=O)(=O)N[C@@H](CO)C(=O)N/N=C/c2ccccc2)cc1`, the EC50 in data set [1] is 1.63 µM. Also, in data set [2], the CC50 at 120 h is 5.19 µM. In data set [3], the selectivity ratio came to 3.2. Besides, in data set [4], the Activity (milli optical density/minute) stood at 24.4.
Take `Cc1ccc(S(=O)(=O)N[C@@H](Cc2ccccc2)C(=O)N/N=C/c2ccccc2F)cc1`: in data set [1], the EC50 came out at 4.45 µM. Besides, the CC50 at 120 h in data set [2] is above 100 µM. Further, in data set [3], the selectivity ratio was above 22.5.
Take `COc1cc(/C=N/NC(=O)[C@H](Cc2ccccc2)NS(=O)(=O)c2ccc(C)cc2)ccc1O`: the EC50 in data set [1] came out at 0.21 µM. Besides, the CC50 at 120 h in data set [2] was above 100 µM. Also, the selectivity ratio in data set [3] is above 476. Also, the Activity (milli optical density/minute) in data set [4] is 10.6; in data set [5], 14; in data set [6], 10.9; in data set [7], 7.7.
For the molecule `Cc1ccc(NC(=O)NCCSCc2ccc(CN(C)C)o2)cc1Cl`, the Activity (milli optical density/minute) in data set [4] is 33.4.
Consider `O=S(=O)(c1ccc(Br)cc1)N1CCC(c2ccccc2)=N1`, for which the EC50 in data set [1] stood at 0.1 µM. Further, the CC50 at 120 h in data set [2] was 38.2 µM. Moreover, the selectivity ratio in data set [3] was found to be 382. Besides, in data set [4], the Activity (milli optical density/minute) is 17.3.
Regarding `Cc1ccc(/C=N/NC(=O)[C@H](Cc2ccccc2)NS(=O)(=O)c2ccc(C)cc2)cc1`, the EC50 in data set [1] was found to be 9.93 µM. The CC50 at 120 h in data set [2] is above 100 µM. Also, in data set [3], the selectivity ratio is above 10.1. Moreover, in data set [4], the Activity (milli optical density/minute) was determined as 46.
As to `COc1ccc(C(=O)N/N=C/c2ccccc2)cc1`, the EC50 in data set [1] was 31.1 µM. Also, the CC50 at 120 h in data set [2] was above 100 µM. Also, the selectivity ratio in data set [3] is above 3.22.
Turning to `O=[N+]([O-])c1ccc(S(=O)(=O)N2CCC(c3ccccc3)=N2)cc1`, the EC50 in data set [1] is 0.52 µM. Also, in data set [2], the CC50 at 120 h was above 100 µM. In data set [3], the selectivity ratio is above 192.
With `Cc1ccc(S(=O)(=O)NCC(=O)N/N=C/c2ccccc2)cc1`, in data set [1], the EC50 was 1.5 µM. In addition, the CC50 at 120 h in data set [2] amounted to 83.5 µM. Further, the selectivity ratio in data set [3] came to 55.7. In addition, the Activity (milli optical density/minute) in data set [4] is 23.1.
Regarding `Cc1ccc(S(=O)(=O)N/N=C/c2ccccc2)cc1`, the EC50 in data set [1] stood at 0.36 µM. Moreover, the CC50 at 120 h in data set [2] was 31.7 µM. In data set [3], the selectivity ratio amounted to 88.1.
In the same order, the values of `C/C(=N\NC(=O)[C@H](Cc1ccccc1)NS(=O)(=O)c1ccc(C)cc1)c1ccccc1` are 0.3 µM, 21.2 µM and 70.7.
With `CC(=O)Nc1ccc(S(=O)(=O)N[C@@H](Cc2ccccc2)C(=O)N/N=C/c2ccccc2)cc1`, in data set [1], the EC50 came to 0.47 µM. Moreover, the CC50 at 120 h in data set [2] was above 100 µM. Besides, in data set [3], the selectivity ratio was above 213. Further, the Activity (milli optical density/minute) in data set [4] amounted to 20.8.
On to `Cc1ccc(S(=O)(=O)N[C@@H](Cc2ccccc2)C(=O)NN=C2CCCCC2)cc1`, for which the EC50 in data set [1] came to 0.89 µM. For the same molecule, the CC50 at 120 h in data set [2] was found to be 78.3 µM. For the same molecule, in data set [3], the selectivity ratio is 87.6.
Consider `C/C(=N\NC(=O)[C@H](Cc1ccccc1)NS(=O)(=O)c1ccc(C)cc1)c1cccc2ccccc12`, for which the EC50 in data set [1] came to 0.4 µM. Further, the CC50 at 120 h in data set [2] amounted to 49.1 µM. Also, the selectivity ratio in data set [3] was found to be 123.
In the same order, the values of `O=S(=O)(N/N=C/c1ccccc1)c1ccc(Br)cc1` are 0.95 µM, above 100 µM and above 105.
In the case of `O=C(N[C@@H](Cc1ccccc1)C(=O)N/N=C/c1ccccc1)c1ccc([N+](=O)[O-])cc1`, the EC50 in data set [1] turned out to be 3 µM. Further, the CC50 at 120 h in data set [2] turned out to be 18.7 µM. Also, the selectivity ratio in data set [3] turned out to be 6.2.
In the case of `Cc1ccc(S(=O)(=O)N[C@@H](Cc2ccccc2)C(=O)N/N=C/c2ccc(Cl)cc2)cc1`, the EC50 in data set [1] was 2.8 µM. Also, the CC50 at 120 h in data set [2] was 9.4 µM. Moreover, the selectivity ratio in data set [3] was 3.4.
As to `O=C(CNC(=O)c1ccc([N+](=O)[O-])cc1)N/N=C/c1ccccc1`, the EC50 in data set [1] is 1.03 µM. Besides, the CC50 at 120 h in data set [2] was above 100 µM. In data set [3], the selectivity ratio is above 97.1.
As to `O=C(CNS(=O)(=O)c1ccc(Br)cc1)N/N=C/c1ccccc1`, the EC50 in data set [1] is 0.33 µM. Besides, the CC50 at 120 h in data set [2] was found to be 92.8 µM. Also, in data set [3], the selectivity ratio turned out to be 284. The Activity (milli optical density/minute) in data set [4] came out at 22.5.
In the case of `O=C(N/N=C/c1ccccc1)[C@H](Cc1ccccc1)NS(=O)(=O)c1ccc(Br)cc1`, in data set [1], the EC50 was 15.3 µM. Also, the CC50 at 120 h in data set [2] was above 100 µM. The selectivity ratio in data set [3] was above 6.5.
As for `CC(=O)Nc1ccc(S(=O)(=O)N/N=C/c2ccccc2)cc1`, the EC50 in data set [1] came to 0.65 µM. The CC50 at 120 h in data set [2] stood at 40 µM. Also, the selectivity ratio in data set [3] turned out to be 61.5.
